B1: M264D: α-TTP mutant; surface methionine replaced with aspartate in a region predicted distant from the membrane plane (protein, UniProt P49638 1-278, looked up, variant M264D)
Alpha-tocopherol transfer …: MAEARSQPSAGPQLNALPDHSPLLQPGLAALRRRAREAGVPLAPLPLTDSFLLRFLRARDFDLDLAWRLLKNYYKWRAECPEISADLHPRSIIGLLKAGYHGVLRSRDPTGSKVLIYRIAHWDPKVFTAYDVFRVSLITSELIVQEVETQRNGIKAIFDLEGWQFSHAFQITPSVAKKIAAVLTDSFPLKVRGIHLINEPVIFHAVFSMIKPFLTEKIKERIHMHGNNYKQSLLQHFPDILPLEYGGEEFSMEDICQEWTNFIDKSEDYLSSISESIQ
B2: M209D: α-TTP mutant, Met209 to Asp (helix A10) (protein, UniProt P49638 1-278, looked up, variant M209D)
Alpha-tocopherol transfer …: MAEARSQPSAGPQLNALPDHSPLLQPGLAALRRRAREAGVPLAPLPLTDSFLLRFLRARDFDLDLAWRLLKNYYKWRAECPEISADLHPRSIIGLLKAGYHGVLRSRDPTGSKVLIYRIAHWDPKVFTAYDVFRVSLITSELIVQEVETQRNGIKAIFDLEGWQFSHAFQITPSVAKKIAAVLTDSFPLKVRGIHLINEPVIFHAVFSDIKPFLTEKIKERIHMHGNNYKQSLLQHFPDILPLEYGGEEFSMEDICQEWTNFIMKSEDYLSSISESIQ
B3: I202D/M209D: α-TTP double mutant (protein, UniProt P49638 1-278, looked up, variant I202D M209D)
Alpha-tocopherol transfer …: MAEARSQPSAGPQLNALPDHSPLLQPGLAALRRRAREAGVPLAPLPLTDSFLLRFLRARDFDLDLAWRLLKNYYKWRAECPEISADLHPRSIIGLLKAGYHGVLRSRDPTGSKVLIYRIAHWDPKVFTAYDVFRVSLITSELIVQEVETQRNGIKAIFDLEGWQFSHAFQITPSVAKKIAAVLTDSFPLKVRGIHLINEPVDFHAVFSDIKPFLTEKIKERIHMHGNNYKQSLLQHFPDILPLEYGGEEFSMEDICQEWTNFIMKSEDYLSSISESIQ
B4: I202D: α-TTP mutant, Ile202 to Asp (helix A10) (protein, UniProt P49638 1-278, looked up, variant I202D)
Alpha-tocopherol transfer …: MAEARSQPSAGPQLNALPDHSPLLQPGLAALRRRAREAGVPLAPLPLTDSFLLRFLRARDFDLDLAWRLLKNYYKWRAECPEISADLHPRSIIGLLKAGYHGVLRSRDPTGSKVLIYRIAHWDPKVFTAYDVFRVSLITSELIVQEVETQRNGIKAIFDLEGWQFSHAFQITPSVAKKIAAVLTDSFPLKVRGIHLINEPVDFHAVFSMIKPFLTEKIKERIHMHGNNYKQSLLQHFPDILPLEYGGEEFSMEDICQEWTNFIMKSEDYLSSISESIQ

Columns and labels:
[1] = FRET assay of NBD-Toc transfer from α-TTP variants to SUVs; format: biochemical; settings: for Rate of NBD-Toc transfer to SUV, Rate: PC vesicles, 0.225 μM NBD-Toc, 2 μM α-TTP, 100 μM vesicles, room temperature; for Rate of NBD-Toc transfer to SUV, Rate^mut/Rate^wt: relative to wild type; for Reduction of rate of transfer to SUVs: reduction relative to wild type
In short: (§1)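 Each protein (4 μM) was preloaded with 0.45 μM NBD-Toc for 15 min in SET buffer (pH 7.4). It was then stopped-flow mixed at room temperature with 200 μM acceptor vesicles of 97% liver PC and 3% TRITC-PE (finals 0.225 μM, 2 μM, 100 μM). Vesicles were sonicated SUVs (~60 nm) or extruded LUVs (150 nm). NBD quench was normalised to initial fluorescence and fitted single-exponentially.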

[2] = FRET assay of NBD-Toc transfer from α-TTP variants to LUVs; format: biochemical; settings: for Rate of NBD-Toc transfer to LUV, Rate: PC vesicles, 0.225 μM NBD-Toc, 2 μM α-TTP, 100 μM vesicles, room temperature; for Rate of NBD-Toc transfer to LUV, Rate^mut/Rate^wt: relative to wild type
In short: as §1

[3] = Dual polarization interferometry of protein adsorption to immobilized bilayer; format: binding; settings: for Ads^mut/Ads^wt (0.50 μM injection): 0.50 μM protein injection; for Ads^mut/Ads^wt (1.0 μM injection): 1.0 μM protein injection; for Fold change in affinity: relative to wild type
In short: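 Recombinant α-TTP (E. coli BL21(DE3), glutathione affinity, thrombin-cleaved) was dialysed 1 h at 4 °C into pH 7.4 phosphate/137 mM NaCl buffer. It was injected at 25 μl/min for 8 min over a 90:10 DOPC:DOPS bilayer on a silicon oxynitride chip at 20 °C. Adsorbed mass was measured at 0.5 and 1.0 μM in quadruplicate, two channels each. Kd came from fitting Bmax against concentration.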

| Molecule | Rate of NBD-Toc transfer to SUV, Rate [1] | Rate of NBD-Toc transfer to SUV, Rate^mut/Rate^wt [1] | Reduction of transfer rate with LUVs versus SUVs ([2]; LUVs compared with SUVs) | Rate of NBD-Toc transfer to LUV, Rate [2] | Rate of NBD-Toc transfer to LUV, Rate^mut/Rate^wt [2] | Ads^mut/Ads^wt (0.50 μM injection) [3] | Ads^mut/Ads^wt (1.0 μM injection) [3] | Fold change in affinity [3] | Reduction of rate of transfer to SUVs [1] | Reduction of rate of ligand deposition in LUVs ([2]; reduction relative to wild type) |
| --- | --- | --- | --- | --- | --- | --- | --- | --- | --- | --- |
| WT: human α-tocopherol transfer protein, wild type, expressed in E. coli as GST fusion and cleaved | 0.127 ± 0.012 s⁻¹ | 100% | 8 fold | 0.016 ± 0.002 s⁻¹ | 100% | 1 | 1 | 0 | – | – |
| B1 | 0.116 ± 0.013 s⁻¹ | 91% | – | 0.008 ± 0.001 s⁻¹ | 50% | 0.66 | 0.81 | – | 9% | 50% |
| B2 | 0.047 ± 0.004 s⁻¹ | 37% | – | 0.013 ± 0.001 s⁻¹ | 81% | 0.39 | 0.42 | 1.2 | 63% | – |
| B3 | – | 11% | – | 0.008 ± 0.003 s⁻¹ | 50% | 0.13 | 0.07 | 10.9 | – | – |
| B4 | 0.028 ± 0.002 s⁻¹ | 22% | – | 0.005 ± 0.002 s⁻¹ | 31% | 0.29 | 0.27 | 5 | 78% | – |

From article PMC3038628 (Journal of molecular biology, 2010)
